Measurements published in article PMC2094070 (Nucleic Acids Research, 2007).

What was measured:
[1] = tested on: cytosolic ribosomes in rabbit reticulocyte lysate; experiment: Rabbit reticulocyte translation assay; format: biochemical; conditions: read-out: IC50, inhibition of luciferase synthesis, luciferase mRNA, 30°C, 90 min
How it was run: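 Rabbit reticulocyte lysate supplied cytosolic ribosomes to translate firefly luciferase control mRNA (500 ng), with amino acids (100 μM each) and RNasin. Aminoglycosides were added as serial dilutions, then incubated at 30°C for 90 min. Luciferase substrate was added and luminescent activity read. IC50 and the 100% value came from best-fit nonlinear regression.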

[2] = tested on: wild-type M. smegmatis 70S ribosomes; experiment: Cell-free luciferase translation assay, wild-type ribosomes; format: biochemical; conditions: read-out: IC50, inhibition of luciferase synthesis; Mycobacterium smegmatis wild-type ribosomes; coupled transcription–translation, 37°C, 60 min
[3] = tested on: M. smegmatis Leishmania hybrids (Leishmania/Trypanosoma decoding site); experiment: MIC broth microdilution, cells with Leishmania/Trypanosoma hybrid ribosomes; format: cell-based, Mycobacterium smegmatis; conditions: for Relative resistance (ratio of mutant to wild-type MIC): Leishmania hybrids versus wild-type M. smegmatis; for MIC: M. smegmatis cells with Leishmania/Trypanosoma hybrid ribosomes, 37°C, 72 h
[4] = tested on: M. smegmatis mutants carrying human–bacterial hybrid ribosomes (Homo sapiens helix 44 decoding site); experiment: MIC broth microdilution, cells with human-bacterial hybrid ribosomes; format: cell-based, Mycobacterium smegmatis; conditions: for Relative resistance (ratio of mutant to wild-type MIC): human hybrids versus wild-type M. smegmatis; for MIC: M. smegmatis cells with Homo sapiens hybrid ribosomes, 37°C, 72 h
[5] = tested on: Mycobacterium smegmatis hybrids with a Blastocrithidia decoding region; experiment: MIC broth microdilution, cells with Blastocrithidia hybrid ribosomes; format: cell-based; conditions: M. smegmatis cells with Blastocrithidia hybrid ribosomes; 37°C, 72 h
[6] = tested on: Mycobacterium smegmatis wild-type; experiment: MIC broth microdilution, wild-type strain; format: cell-based; conditions: 37°C, 72 h

Row | Compound | IC50 [1] [nM] | IC50 [2] [nM] | Relative resistance (ratio of mutant to wild-type MIC) [3] | Relative resistance (ratio of mutant to wild-type MIC) [4] | MIC [3] [µg/mL] | MIC [4] [µg/mL] | MIC [5] [µg/mL] | MIC [6] [µg/mL]
1 | CN[C@@H]1[C@@H](O)[C@@H](O[C@@H]2[C@@H](O)[C@H](O[C@H]3O[C@H]([C@@H](C)O)[C@@H](O)[C@H](O)[C@H]3N)[C@@H](N)C[C@H]2N)OC[C@]1(C)O [Geneticin, geneticin (G418)] | 200 | 30 |  |  |  |  |  | 
2 | CNC(C)C1CCC(N)C(OC2C(N)CC(N)C(OC3OCC(C)(O)C(NC)C3O)C2O)O1 (stereo not shown) [Gentamicin, gentamicin] |  |  | ≥ 1024 | ≥ 1024 |  |  |  | 
3 | CCN[C@@H]1C[C@H](N)[C@@H](O[C@H]2OC(CN)=CC[C@H]2N)[C@H](O)[C@H]1O[C@H]1OC[C@](C)(O)[C@H](NC)[C@H]1O [Netilmicin, netilmicin] | 58000 | 50 | ≥ 1024 | ≥ 1024 |  |  |  | 
4 | NC[C@@H]1O[C@H](O[C@H]2[C@@H](O)[C@H](O[C@@H]3[C@@H](O)[C@H](N)C[C@H](N)[C@H]3O[C@H]3O[C@H](CO)[C@@H](O)[C@H](O)[C@H]3N)O[C@@H]2CO)[C@H](N)[C@@H](O)[C@@H]1O [Paromomycin, paromomycin] | 9200 | 30 |  | ≥ 1024 |  |  |  | 
5 | NC[C@H]1O[C@H](O[C@H]2[C@H](O)[C@@H](O[C@H]3O[C@H](CO)[C@@H](O)[C@H](N)[C@H]3O)[C@H](N)C[C@@H]2N)[C@H](N)C[C@@H]1O [Tobramycin, tobramycin] | 38000 | 20 | ≥ 1024 | ≥ 1024 |  |  |  | 
6 | kanamycin A | 67000 | 50 | ≥ 1024 | ≥ 1024 | >1024 | >1024 | 1 | 1
7 | neomycin | 18000 | 40 | ≥ 1024 | ≥ 1024 | >1024 | >1024 | 1 | 0.5
